# Screening results: PubChem BioAssay, several laboratories
# In the library only some 3.7% were active in any assay of this set; here they are far more common.
# OX1R antag-1: antagonists of human orexin 1 receptor (OX1R); OX1R-expressing cells, FRET antagonist read-out; O43613; 330,000 compounds, 1.8% hits; inhibition, % at 6.6 µM; AID 485270; in the data active means inhibition mostly above about 38%, no sharp cut-off; inactive means mostly below about 40%;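 further: 0% = agonist challenge alone and 100% = reference antagonist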
# Target sequence (O43613 whole entry, looked up): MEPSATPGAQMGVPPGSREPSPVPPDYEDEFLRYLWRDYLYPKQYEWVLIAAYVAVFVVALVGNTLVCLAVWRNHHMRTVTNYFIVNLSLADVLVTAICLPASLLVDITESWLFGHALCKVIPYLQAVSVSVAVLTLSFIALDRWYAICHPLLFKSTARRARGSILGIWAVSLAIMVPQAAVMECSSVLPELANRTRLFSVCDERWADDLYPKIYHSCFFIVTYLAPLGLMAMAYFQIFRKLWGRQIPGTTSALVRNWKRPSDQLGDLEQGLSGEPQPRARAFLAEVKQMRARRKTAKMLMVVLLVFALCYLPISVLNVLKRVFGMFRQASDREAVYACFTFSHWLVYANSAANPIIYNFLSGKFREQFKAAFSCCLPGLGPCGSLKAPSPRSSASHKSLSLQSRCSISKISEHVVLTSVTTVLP
# PGE2 EP2 inh: blocks the human prostaglandin E2 receptor EP2; AID 1422; P43116; 260,000 compounds, 0.52% hits; inhibition, % at 25 µM; C6 glioma cells expressing human EP2, cAMP TR-FRET; cells stimulated with saturating PGE2;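 active means percent inhibition above 40 after rounding to a whole number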;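 further: rat C6 glioma host cells with rolipram phosphodiesterase inhibitor present; the protocol text gives 20 µM as final concentration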
# CHO parental Ca: counter-screen: ATP calcium response change in parental CHO cells. parental CHO-K1, ATP-induced calcium, Fluo-8 fluorescence. inhibition, % at 5.6 µM. 330,000 compounds, 0.63% hits. AID 463079;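 active means inhibition above that plate's mean sample inhibition plus 3 SD, cut at about 26% in these data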;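 further: 0% = ATP-challenged DMSO wells and 100% = DMSO wells without ATP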
#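 Assay system: untransfected parental CHO cell line. Also added: ATP agonist challenge. Dosing: one dose, 5.6 µM nominal. Measured by: Fluo-8 fluorescence. Read-out: % inhibition. Benchmarks: ATP wells versus no-ATP DMSO wells. Repeats: no replicates.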
# GPR7 antagonist: human neuropeptides B/W receptor 1 antagonism. 290,000 compounds, 1.1% hits. P48145. GPR7-expressing cells, fluorescence antagonist assay. AID 1861. inhibition, % at 4.4 µM; in the data active means inhibition above about 16%, passing the limit was not always enough;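 further: cells stimulated with the agonist NPW; 0% = agonist with vehicle and 100% = vehicle without agonist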
# EP2 modulator: modulators of human EP2 prostaglandin E2 receptor | P43116 | EP2-expressing cells, cAMP HTRF FRET, PGE2 co-stimulation | induction, % at 25 µM | 260,000 compounds, 0.83% hits | AID 940;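 active means compounds whose cAMP rise, as percent of the full-agonist control response, exceeds 60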;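 further: rat C6 glioma line stably carrying human EP2 under a CMV promoter; the protocol text gives 20 µM as final concentration; 100% = response of wells given 1 µM PGE2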
# OX1R antag-2: blocks the human orexin 1 receptor | O43613 | CHO/OX1R cells, Fluo-8 calcium fluorescence, orexin A | inhibition, % at 5 µM | 330,000 compounds, 0.43% hits;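 active means inhibition above its plate's threshold, mean inhibition of all tested compounds on the plate plus 3 SD, cut at about 37% in these data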;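 further: 0% = orexin A challenge wells and 100% = SB-334867-A antagonist wells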
# EP2 cAMP induct: EP2 receptor cAMP induction, counter-screens negative. 1,300 compounds, 47% hits. C6 glioma EP2 cells, cAMP HTRF induction; plus low (about EC15) PGE2 agonist. shares compounds with EP2 modulator. calls only at 20 µM (by protocol);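 active means cAMP induction above 50% in the main assay while under 30% in all four parallel counter assays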;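 further: rat C6 glioma cells stably expressing human EP2 receptor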
# * marks the source's active call; other numbers are inactive results; i = inactive; · = not tested or not shown; + = active, no number.
SMILES,OX1R antag-1,PGE2 EP2 inh,CHO parental Ca,GPR7 antagonist,EP2 modulator,OX1R antag-2,EP2 cAMP induct
O=C(c1ccco1)N1N=C(c2ccc(Br)cc2)CC1(O)C(F)(F)F (stereo unspecified),24,11,-43,-15,86*,-50,+
O=c1[nH]c(SCc2cccc(Cl)c2)nc2c1CCCC2,10,9,-7,-6,66*,-17,i
S=C(NCCC(c1ccccc1)c1ccccc1)Nc1cccc(Cl)c1,68,14,6,-4,-22,27,·
CCOC(=O)C1=C(O)C(=O)N(c2ccc(S(N)(=O)=O)cc2)C1c1ccc([N+](=O)[O-])cc1 (stereo unspecified),28,6,-2,-7,-2,8,·
Cc1ccc(S(=O)(=O)N2CCN(CCOc3cccc(C)c3)CC2)cc1,5,·,-25,·,·,-15,·
COc1cc(-c2nc(-c3cccc(C)c3)no2)cc(OC)c1OC,35,16,-18,-19,61*,-39,i
O=C(NCc1ccco1)c1ccc(=O)[nH]n1,17,13,-1,-2,67*,-3,i
COCCn1c(SCC(=O)NCCc2ccccc2)nnc1-c1ccco1,6,5,-12,6,67*,-15,i
COc1ccc(-c2ccc(=O)n(Cc3c(F)cccc3Cl)n2)cc1,23,·,-28,-16,·,-28,·
Cc1ccc(S(=O)(=O)NCCC(=O)NCC(c2ccc(F)cc2)N2CCOCC2)cc1 (stereo unspecified),0,·,-29,·,·,-28,·
Cc1nccc2[nH]c(=O)c(C(=O)NC3CCCCC3C)cc12 (stereo unspecified),17,7,-16,-7,74*,-32,i
Cc1ccccc1-n1c(SCC(=O)N2CCCC2)nnc1-c1ccccn1,-9,11,6,18,66*,7,i
CC(C)(C)C1CCc2onc(C(=O)Nc3cccnc3)c2C1 (stereo unspecified),10,3,-30,-1,52,-26,i
Cc1ccccc1-n1c(Cn2c(=O)sc3ccccc32)nnc1SCC(=O)N1CCCC1,21,·,-11,-3,56,-11,i
O=C(Nc1ccccc1Oc1ccccc1)c1ccc(Br)o1,24,20,-40,-22,64*,-27,+
O=S(=O)(Nc1ccc(N=Nc2ccc(O)c3ccccc23)cc1)c1ccccc1,-1,14,16,4,-85,19,·
COC(=O)c1ccc(C2c3c(oc4cc(C)c(C)cc4c3=O)C(=O)N2CCCN(C)C)cc1 (stereo unspecified),7,9,-23,-21,10,-8,·
O=C1/C(=C/c2ccc(O)c(O)c2)Oc2cc(O)ccc21,24,22,15,·,15,14,·
CCc1ccc(NC(=O)NCCN2CCN(c3ccc(OC)cc3)CC2)cc1,-6,·,-20,7,·,-36,·
CCOC(=O)C1=NN(c2ccc(C)cc2)C2(S1)SC(C(C)=O)=C(C)N2c1ccccc1 (stereo unspecified),26,5,1,1,74*,-21,+
Cc1cccc2cc(CN(Cc3cccs3)C3(c4nnnn4C4CCCC4)CCCC3)c(=O)[nH]c12,15,13,-12,-2,66*,-16,i
O=C(CSc1nnc2ccccn12)NNC(=O)c1ccccc1,10,4,-12,4,18,-10,·
Cc1ccccc1Cn1c2ccccc2c2cn[nH]c(=O)c21,34,-7,-30,-6,62*,-14,+
Cc1c(NS(=O)(=O)c2ccc(N)cc2)c(=O)n(-c2ccccc2)n1C,16,·,6,-13,·,-6,·
O=c1[nH]c(=S)c2c(n1-c1ccccc1)CCC2,6,33,-4,-9,82*,-6,i
COc1ccc(-c2nc(NC(C)=O)sc2-c2ccccc2)cc1,6,10,-26,5,62*,-19,i
Clc1ccc(Cl)c(Nc2ccnc(SCc3ccccc3)n2)c1,·,36,·,·,62*,·,i
COC(=O)c1c(NC(=O)CSc2nnc(-c3ccco3)n2Cc2ccccc2)sc(C)c1C,10,4,-13,6,52,-26,i
